# Data from paper PMC9066373 (Journal for Immunotherapy of Cancer, 2022).
# System: HHD-DR1 mice
# Experiment: Immunization of HHD-DR1 mice, IFN-γ ELISPOT of splenocytes
# Assay type: in vivo
# Conditions: HHD-DR1 mice n=4, poly(I:C), in words
# Outline: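 HHD-DR1 transgenic mice (human HLA-A*02.01 and HLA-DRB1*01; n=4/group) received a CD8 neoantigen peptide with poly(I:C), combined with a CD4 neoantigen peptide, anti-CD40 or both. Adjuvants were given at 50 µg/mouse. Class I peptide was injected s.c.; class II peptide i.v., boosted 1 week later. Spleens were taken 7 days after the last dose. Splenocytes (8×10⁵/well) were peptide-stimulated (10–0.01 µM) for 24 h and read by IFN-γ ELISPOT, no-peptide background subtracted.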
sequence,measurement,value
KYVYDFGVSV,Response against KYV when antiCD40 is added to KYV plus EVT,antiCD40 did not improve responses
